# Sampled rows, rich in hits. Any-hit rate of the full collection: about 2.7%.
# Lipid droplet: modulators of hepatic lipid droplet formation; AML12 mouse hepatocytes, oleate lipid droplets, BODIPY imaging; inhibition, % at 6.5 µM; 240,000 tested, 0.4% active;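 active = lipid droplet intensity inhibited by at least 50%, with more than 500 cells counted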
#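 Assay system: AML12 mouse liver cells | Compound dosing: One dose, 6.5 µM compound | Read-out basis: Droplet intensity reduction, % inhibition | Measured by: Fluorescence imaging, 20x objective, two fields per well | Schedule: Overnight treatment with compound plus oleate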
# MC4R antag cAMP: human MC4R antagonism in cAMP assay | P32245 | MC4R-expressing cells, MTII-stimulated cAMP, LANCE TR-FRET | inhibition, % at 6.5 µM | 360,000 tested, 0.48% active | AID 540295;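 active = inhibition above its plate's cutoff, the mean of tested wells on that plate plus 3 SD, cut at about 29% in these data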;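 note: 0% = Melanotan II alone and 100% = Melanotan II plus saturating MCL0020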
#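 Material: human MC4R-expressing U2OS cells. Probe or stimulus: Melanotan II challenge. Dosing: 6.5 µM single dose. Times: 30-min compound, 1-h challenge, 1-h detection, room temperature. Technique: TR-FRET with Eu-cAMP and labeled anti-cAMP, 671 nm. Replication: singlicate.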
# PREPL inh: inhibitors of human prolyl oligopeptidase-like enzyme PREPL | Q4J6C6 | recombinant PREPL, fluorescence polarization activity-based probe | inhibition, % at 5.96 µM | 320,000 tested, 0.68% active | AID 2751; in the data active = inhibition above about 43%;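 note: 0% = enzyme with DMSO and 100% = wells lacking enzyme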
# m5-HT2A agonist: agonists of mouse serotonin 5-HT2A receptor (HTR2A); CHO-K1 mHTR2A beta-arrestin complementation, luminescence; percent of 30 µM serotonin response; activation, % at 7.6 µM; 360,000 tested, 0.66% active; AID 624169;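 active = activation above a run cutoff, the mean activation of all tested compounds plus 3 SD, cut at about 14% in these data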;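 note: 0% = plate median of compound wells and 100% = 30 µM serotonin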
# NTR1 ag: NTR1 (human) agonism. activation, % at 20 µM. NTR1-U2OS beta-arrestin-GFP spot imaging, agonist mode. 330,000 tested, 0.17% active;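 active = activation at or above 40% of the spot to cytoplasm intensity ratio, with at least 20 cells analyzed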;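 note: 0% = DMSO without peptide and 100% = 100 nM NTR1 peptide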
# Target sequence (P30989 whole entry, looked up): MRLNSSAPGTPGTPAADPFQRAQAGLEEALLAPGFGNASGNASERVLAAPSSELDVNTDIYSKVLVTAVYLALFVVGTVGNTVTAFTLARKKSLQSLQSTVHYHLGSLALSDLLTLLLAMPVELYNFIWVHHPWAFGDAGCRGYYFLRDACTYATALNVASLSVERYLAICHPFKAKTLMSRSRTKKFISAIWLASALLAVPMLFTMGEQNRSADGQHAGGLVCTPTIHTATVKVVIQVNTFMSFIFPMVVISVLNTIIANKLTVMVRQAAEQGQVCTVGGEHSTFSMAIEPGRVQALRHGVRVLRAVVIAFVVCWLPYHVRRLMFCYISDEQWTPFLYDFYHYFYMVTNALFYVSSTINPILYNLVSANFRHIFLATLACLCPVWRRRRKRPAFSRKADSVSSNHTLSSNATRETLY
# MC4R ag barr: agonists of human melanocortin 4 receptor (MC4R) beta-arrestin | 360,000 tested, 0.98% active | P32245 | U2OS MC4R beta-arrestin complementation, luminescence; percent of melanotan II response, DMSO zero | activation, % at 8.9 µM;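 active = activation above a per-plate cutoff, the mean activation of sample wells on that plate plus 3 SD, cut at about 8% in these data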
# Lipid drop inh: hepatic lipid droplet formation inhibition, confirmed | shares compounds with Lipid droplet | AML12 mouse hepatocytes, BODIPY lipid droplet imaging; droplets induced with 100 µM oleic acid | inhibition, % at 5.2 µM | 870 tested, 65% active | AID 463183;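 active = inhibition of lipid droplet metric at least 50%, with more than 300 cells in each of four replicates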;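 note: plate controls were DMSO with oleic acid for no effect and 5 µM Triacsin-C for full effect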
# AML12 tox img: AML12 hepatocyte cytotoxicity (counter-screen); AID 463200; shares compounds with Lipid droplet; AML12 mouse hepatocytes, DAPI nuclear morphology cytotoxicity imaging; stronger effect = higher value; cells fed 100 µM oleate overnight; 870 tested, 3% active; z-score at 5 µM; in the data active = z-score above about 6.3;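 note: compound exposure lasted overnight at 37 °C before fixation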
# AML12 tox ATP: AML12 hepatocyte cytotoxicity, confirmed | shares compounds with Lipid droplet | AML12 mouse hepatocyte viability, ATP luminescence; cells loaded with 100 µM oleic acid | cytotoxicity, % at 50 µM | 530 tested, under 10 active;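 active = cytotoxicity above 50% in each of four replicates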;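 note: compound exposure lasted overnight at 37 °C before the ATP read; 0% = DMSO-treated cells and 100% = wells with no cells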
# Numbers without * were called inactive; . = no result shown.
SMILES,Lipid droplet,MC4R antag cAMP,PREPL inh,m5-HT2A agonist,NTR1 ag,MC4R ag barr,Lipid drop inh,AML12 tox img,AML12 tox ATP
COc1ccccc1N1N=C(c2ccc([N+](=O)[O-])cc2)CC1c1ccccc1 (configuration not stated),67*,17,-21,-2,3,-1,110*,-0.96,9
COc1cc(OC)nc(Nc2nc(C(N)Cc3ccccc3)cs2)n1 (configuration not stated),.,-4,.,-5,.,0,.,.,.
Cc1cccc(NC(=O)CSc2nc3ccccc3nc2N2CCCC2)c1,63*,3,9,-4,1,1,102*,0.58,9
O=C(Cc1ccccc1)Nn1c(-c2ccccc2)nc2ccccc2c1=O,57*,8,8,7,-1,-1,64*,0.09,9
CCOc1ccccc1N(CC(=O)NC1CCCCC1)S(=O)(=O)c1ccc(C)cc1,-9,13,2,4,5,1,.,.,.
Cn1c(=O)c(=O)n(C)c2cc(N3CCCC3)c(NS(=O)(=O)c3ccc(Cl)cc3)cc21,50*,-4,22,2,0,-2,8,-0.61,.
Cc1ccccc1N1CCN(C(=S)c2ccc(-c3ccc([N+](=O)[O-])cc3)o2)CC1,86*,-9,6,-1,2,-1,69*,-0.28,.
CCOC(=O)c1csc(N/N=C2\CCc3ccccc32)n1,.,-8,16,3,10,-1,.,.,.
CCOC(=O)C1CCN(S(=O)(=O)c2ccc3c(c2)NC(=O)C(C)C(=O)N3)CC1 (configuration not stated),63*,6,-3,-2,4,0,87*,-0.68,8
CCCC1(c2ccccc2)NC(=O)N(CC(=O)Nc2cc(C)ccc2OC)C1=O (configuration not stated),56*,4,-7,-6,1,-3,87*,-0.48,13
COc1ccccc1Cc1c(-c2ccc(F)cc2)nc2ccc(Cl)cn12,.,.,.,-1,.,.,.,.,.
CCCOc1ccc(C(=O)OCC(=O)NCCc2ccc(OCC)c(OCC)c2)cc1OC,88*,10,-2,5,2,1,110*,-0.66,8
COc1cccc(NC(=O)CN2C(=O)NC3(CCCc4ccccc43)C2=O)c1 (configuration not stated),.,11,1,0,-2,1,.,.,.
COc1ccc(Cl)cc1NC(=O)CN1C(=O)NC2(CCCC2)C1=O,88*,7,-4,4,0,0,91*,0.56,15
O=C(OCc1ccccc1)N(CCF)c1cn(Cc2ccccc2)c(=O)n(Cc2ccccc2)c1=O,.,5,.,-2,.,-1,.,.,.
CC(Oc1ccccc1)C(=O)Nc1ccc(C(N)=O)cc1 (configuration not stated),-4,9,8,-3,-1,-1,.,.,.
c1ccc2nc(N3CCN(Cc4ccc5c(c4)OCO5)CC3)cnc2c1,50*,10,1,7,2,-1,10,0.61,.
C/C(=N\Nc1ccc(S(=O)(=O)Nc2ccccc2)cc1[N+](=O)[O-])c1ccc(N2CCOCC2)cc1,51*,1,4,3,2,2,72*,-0.2,22
COC(=O)[C@H](Cc1c[nH]c2ccccc12)NC(=O)CCCc1c[nH]c2ccccc12,60*,28,2,0,0,0,56,-0.63,20
NC(Cc1ccccc1)c1csc(Nc2ccc(C(F)(F)F)cn2)n1 (configuration not stated),.,2,.,2,.,5,.,.,.
CC(=O)c1c(O)cc(=O)oc1-c1ccc(C)cc1,.,3,6,-5,-1,-2,.,.,.
CCn1cc([N+](=O)[O-])c(C(=O)N2N=C(c3ccc4ccccc4c3)CC2c2ccccc2O)n1 (configuration not stated),79*,10,-10,1,10,7,88*,-1.6,11
COc1ccc(-c2noc(N3CCC(C(=O)Nc4cc(OC)c(OC)c(OC)c4)CC3)n2)cc1,-8,15,4,-8,0,-1,.,.,.
CCOc1ccc(CCNC(=O)COC(=O)/C=C/c2ccc(C)o2)cc1OCC,59*,10,12,2,1,-2,91*,-0.68,10
Nn1c(COc2ccccc2F)nnc1SCC(=O)NCC1CCCO1 (configuration not stated),.,3,.,-1,.,1,.,.,.
SMILES,Lipid droplet,MC4R antag cAMP,PREPL inh,m5-HT2A agonist,NTR1 ag,MC4R ag barr,Lipid drop inh,AML12 tox img,AML12 tox ATP
CCN(CC)c1ccc(/C=C2\CCC(/C=C(\C#N)C(=O)Nc3ccccc3F)=C2N2CCOCC2)cc1,101*,-6,.,0,.,-4,96*,0.003,-10
CCOc1ccc(CCNC(=O)CSCc2ccc(C)cc2)cc1OCC,88*,-3,3,1,-1,0,109*,-0.82,.
C=C(C)C(=O)Nc1nnc(-c2ccccc2C)s1,-5,3,.,-7,.,-2,.,.,.
O=S(=O)(Nc1ccc(Nc2ccccc2)cc1)c1ccc(F)cc1,.,2,4,-6,7,8,.,.,.
O=C(CNCCC1=CCCCC1)Nc1ccccc1N1CCCCC1,103*,8,13,8,8,3,-21,-0.93,.
COc1ccc(NC(=O)Cc2c(Sc3ccccc3)c3ccccc3n2C)cc1,61*,3,11,-3,-1,4,91*,0.35,8
Cc1cc2nccc(-c3ccc(F)cc3)n2n1,-4,16,1,3,0,1,.,.,.
Cn1c(=O)c2c(-c3ccccc3)n(-c3ccccc3)cc2n(C)c1=O,.,-6,.,-2,.,1,.,.,.
O=C(NCc1cccc(C(F)(F)F)c1)c1csc(COCCO)n1,.,3,.,10,.,0,.,.,.
CCN1C(=O)c2ccccc2Sc2ccc(C(=O)NCCC(C)C)cc21,95*,5,1,-12,2,-2,98*,0.8,.
CCN(CC)S(=O)(=O)c1cccc(C(=O)NC(Cc2c[nH]c3ccccc23)c2nnc3n2CCC3)c1 (configuration not stated),-1,5,4,-1,-1,0,.,.,.

# Screening data (PubChem)
